Assay results: PMC3167688 (Nuclear medicine and biology, 2009)

Columns and labels:
[1] = Baboon arterial plasma analysis of unmetabolized radiotracer during PET; format: in vivo
[2] = tested on: Histone Deacetylase in the baboon brain; test: Baboon brain PET imaging with graphical analysis; format: in vivo; conditions: for average reduction in Vd of [^18F]FAHA: comparison of 0.5 and 0.25 mg/kg
tumor xenografts = conditions: cited from earlier work
HDAC = conditions: cited from earlier work
[3] = cited from earlier work
Plasma protein binding = format: in vitro ADME; conditions: plasma
[4] = In vitro whole blood and plasma incubation, radio-TLC; format: in vitro ADME, baboon
Procedure, shortened: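 Arterial whole blood or plasma (0.5 ml) came from one baboon 1 h after HDAC-inhibitor pretreatment (0.25 mg/kg), just before radiotracer dosing. Radiotracer was added at room temperature. Percent intact radiotracer was measured by radio-TLC after 10, 20 and 30 min.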

[5] = Stability of [^18F]FAHA in medium alone; format: in vitro ADME; conditions: incubated in medium alone; no detection of [^18F]FAC
Log D = format: physicochemical
plasma proteins = test: Plasma protein binding; format: in vitro ADME
[6] = Compartment modelling of [^18F]FAC uptake in baboon brain; format: in vivo; conditions: one animal; fixed for all four studies
Procedure, shortened: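 Two baboons. Arterial blood was sampled every 5 s for 2 min, then at longer intervals, centrifuged, and plasma counted. Brain time-activity curves from studies with the injected labelled metabolite were fitted with one- and two-compartment models. Fitted rate constants were fixed across studies to estimate metabolite brain uptake from peripheral radiotracer metabolism, using the metabolite fraction of arterial plasma input.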

Compound: O=C(CCCCCCC(=O)Nc1ccccc1)NO [SAHA, suberanilohydroxamic acid]
- effect on rate of metabolism of [^18F]FAHA in baboon plasma ([1]; SAHA 0.25, 0.5, 1.0 mg/kg iv, dose dependent manner): decrease the rate of metabolism
- average % reduction in Vd of [^18F]FAHA ([2]; 0.25 mg/kg, Brooke): 12 ± 12%
- average % reduction in Vd of [^18F]FAHA ([2]; 0.25 mg/kg, Lulu): 25 ± 8%
- average reduction in Vd of [^18F]FAHA ([2]; 0.25 mg/kg): 25± 5%
- average reduction in Vd of [^18F]FAHA ([2]; 0.5 mg/kg): 30± 9%
- average % reduction in Vd of [^18F]FAHA ([2]; 1 mg/kg, Brooke, averaged over all 6 ROIs (excluding global)): 43 ± 7%
- average % reduction in Vd of [^18F]FAHA ([2]; 1 mg/kg, Lulu, averaged over all 6 ROIs (excluding global)): 52 ± 8%
- effect on [^18F]FAHA radiotracer uptake (tumor xenografts; rodent tumor xenograft study): inhibit radiotracer uptake
- effect on [^18F]FAHA radiotracer uptake (HDAC; rat brain study): inhibit radiotracer uptake
- clinical doses well tolerated [3]: > 5 mg/kg

Compound: O=C(C[18F])NCCCCCC(=O)Nc1ccccc1 [[^18F]FAHA, 6-([^18F]fluoroacetamido)-1-hexanoicanilide]
- fraction unbound (Plasma protein binding): 0.539 ± 0.0176
- % Unmetabolized [^18F]FAHA in baboon plasma ([1]; animal 1, Baseline, 1min after bolus injection): 45%
- % Unmetabolized [^18F]FAHA in baboon plasma ([1]; animal 1, Baseline, 5min): 2%
- % Unmetabolized [^18F]FAHA in baboon plasma ([1]; animal 1, Baseline, 10min): 1%
- % Unmetabolized [^18F]FAHA in baboon plasma ([1]; animal 1, SAHA 0.25mg/kg iv 1 hour before, 1min): 84%
- % Unmetabolized [^18F]FAHA in baboon plasma ([1]; animal 1, SAHA 0.25mg/kg iv 1 hour before, 2min): 35%
- % Unmetabolized [^18F]FAHA in baboon plasma ([1]; animal 1, SAHA 0.25mg/kg iv 1 hour before, 5min): 10%
- % Unmetabolized [^18F]FAHA in baboon plasma ([1]; animal 1, SAHA 0.25mg/kg iv 1 hour before, 10min): 6%
- % Unmetabolized [^18F]FAHA in baboon plasma ([1]; animal 1, SAHA 0.5mg/kg iv 1 hour before, 1min): 78%
- % Unmetabolized [^18F]FAHA in baboon plasma ([1]; animal 1, SAHA 0.5mg/kg iv 1 hour before, 2min): 39%
- % Unmetabolized [^18F]FAHA in baboon plasma ([1]; animal 1, SAHA 0.5mg/kg iv 1 hour before, 5min): 14%
- % Unmetabolized [^18F]FAHA in baboon plasma ([1]; animal 1, SAHA 0.5mg/kg iv 1 hour before, 10min): 7%
- % Unmetabolized [^18F]FAHA in baboon plasma ([1]; animal 1, SAHA 1.0mg/kg iv 1 hour before, 1min): 86%
- % Unmetabolized [^18F]FAHA in baboon plasma ([1]; animal 1, SAHA 1.0mg/kg iv 1 hour before, 2min): 34%
- % Unmetabolized [^18F]FAHA in baboon plasma ([1]; animal 1, SAHA 1.0mg/kg iv 1 hour before, 5min): 22%
- % Unmetabolized [^18F]FAHA in baboon plasma ([1]; animal 1, SAHA 1.0mg/kg iv 1 hour before, 10min): 10%
- % Unmetabolized [^18F]FAHA in baboon plasma ([1]; animal 2, Baseline, 1min): 52%
- % Unmetabolized [^18F]FAHA in baboon plasma ([1]; animal 2, Baseline, 2min): 6%
- % Unmetabolized [^18F]FAHA in baboon plasma ([1]; animal 2, Baseline, 5min): 2%
- % Unmetabolized [^18F]FAHA in baboon plasma ([1]; animal 2, Baseline, 10min): 1%
- % Unmetabolized [^18F]FAHA in baboon plasma ([1]; animal 2, SAHA 0.25mg/kg iv 1 hour before, 1min): 87%
- % Unmetabolized [^18F]FAHA in baboon plasma ([1]; animal 2, SAHA 0.25mg/kg iv 1 hour before, 2min): 49%
- % Unmetabolized [^18F]FAHA in baboon plasma ([1]; animal 2, SAHA 0.25mg/kg iv 1 hour before, 5min): 11%
- % Unmetabolized [^18F]FAHA in baboon plasma ([1]; animal 2, SAHA 0.25mg/kg iv 1 hour before, 10min): 5%
- % Unmetabolized [^18F]FAHA in baboon plasma ([1]; animal 2, SAHA 0.5mg/kg iv 1 hour before, 1min): 78%
- % Unmetabolized [^18F]FAHA in baboon plasma ([1]; animal 2, SAHA 0.5mg/kg iv 1 hour before, 2min): 50%
- % Unmetabolized [^18F]FAHA in baboon plasma ([1]; animal 2, SAHA 0.5mg/kg iv 1 hour before, 5min): 14%
- % Unmetabolized [^18F]FAHA in baboon plasma ([1]; animal 2, SAHA 0.5mg/kg iv 1 hour before, 10min): 6%
- % Unmetabolized [^18F]FAHA in baboon plasma ([1]; animal 2, SAHA 1.0mg/kg iv 1 hour before, 1min): 85%
- % Unmetabolized [^18F]FAHA in baboon plasma ([1]; animal 2, SAHA 1.0mg/kg iv 1 hour before, 5min): 26%
- % Unmetabolized [^18F]FAHA in baboon plasma ([1]; animal 2, SAHA 1.0mg/kg iv 1 hour before, 10min): 20%
- peak brain uptake relative to [^18F]FAC ([2]; TACs in the same baboon): more than five times greater
- % Unmetabolized [^18F]FAHA after incubation in vitro (radio-TLC) ([4]; Blood-post (1h after SAHA administration, 0.25 mg/kg), time 10): 16%
- % Unmetabolized [^18F]FAHA after incubation in vitro (radio-TLC) ([4]; Blood-post, time 20): 0%
- % Unmetabolized [^18F]FAHA after incubation in vitro (radio-TLC) ([4]; Blood-post, time 30): 0%
- % Unmetabolized [^18F]FAHA after incubation in vitro (radio-TLC) ([4]; Blood-pre (before SAHA pretreatment), time 10, room temperature): 13%
- % Unmetabolized [^18F]FAHA after incubation in vitro (radio-TLC) ([4]; Blood-pre, time 20): 0%
- % Unmetabolized [^18F]FAHA after incubation in vitro (radio-TLC) ([4]; Blood-pre, time 30): 0%
- % Unmetabolized [^18F]FAHA after incubation in vitro (radio-TLC) ([4]; Plasma-post (1h after SAHA administration), time 10): 96%
- % Unmetabolized [^18F]FAHA after incubation in vitro (radio-TLC) ([4]; Plasma-post, time 20): 96%
- % Unmetabolized [^18F]FAHA after incubation in vitro (radio-TLC) ([4]; Plasma-post, time 30): 94%
- % Unmetabolized [^18F]FAHA after incubation in vitro (radio-TLC) ([4]; Plasma-pre (before SAHA pretreatment), time 10): 98%
- % Unmetabolized [^18F]FAHA after incubation in vitro (radio-TLC) ([4]; Plasma-pre, time 20): 94%
- % Unmetabolized [^18F]FAHA after incubation in vitro (radio-TLC) ([4]; Plasma-pre, time 30): 94%
- stability in medium alone [5]: stable up to 2 h
- tumor to muscle ratios (tumor xenografts; between 30–60 min post-injection): 2.2–2.4
- peak uptake in tumor xenografts (tumor xenografts; peak at 30 min, rats implanted with carcinoma cells): 0.43 %ID/g
- peak uptake in rat brain (HDAC): 0.44 % ID/g

Compound: O=C(O)C[18F] [[^18F]FAC, [^18F]fluoroacetate]
- logD (Log D): 0.70
- % of activity unbound to plasma proteins (plasma proteins): 57.2%
- K1 (2 compartment model, brain uptake of metabolite) [6]: 0.018 ml/min/cc
- k2 (2 compartment model) [6]: 0.04 min⁻¹
- k3 (2 compartment model) [6]: 0.008 min⁻¹
- k4 (2 compartment model) [6]: .003 min⁻¹
